Laboratory results: ChEMBL document CHEMBL5038641, “Development of PDE6D and CK1α Degraders through Chemical Derivatization of FPFT-2216” (J Med Chem, 2022)
Active and inactive are the calls of the source. The calls are words filed in the database; no cut-off is given here.

What was measured:
PaTu 8988t = assay: Antiproliferative activity against human PaTu 8988t cells assessed as reduction in cell viability measured after 3 days by Celltiter-Glo assay; type: functional, cell-based; conditions: for IC50: 72 h; for Activity: time 3.0 day
Method in brief: (§1)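 Cells grown per supplier recommendations with 10% FBS plus penicillin/streptomycin and mycoplasma-checked. 800 cells per well in 384-well format, dosed the next day at the indicated concentrations; depending on the agent, dosing was once or daily. Viability was read by CellTiter-Glo luminescence after three days of treatment, with a 20 min incubation before reading.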

AGS = assay: Antiproliferative activity against human AGS cells assessed as reduction in cell viability measured after 3 days by Celltiter-Glo assay; type: functional, cell-based; conditions: for IC50: 72 h; for Activity: time 3.0 day; method in brief: as §1
MIA PaCa-2 = assay: Antiproliferative activity against human MIA PaCa-2 cells assessed as reduction in cell viability measured after 3 days by Celltiter-Glo assay; type: functional, cell-based; conditions: for IC50: MIA PaCa-2, 72 h; for Activity: time 3.0 day; method in brief: as §1
NCI-H358 = assay: Antiproliferative activity against human NCI-H358 cells assessed as reduction in cell viability measured after 3 days by Celltiter-Glo assay; type: functional, cell-based; conditions: for IC50: NCI-H358, 72 h; for Activity: time 3.0 day; method in brief: as §1
[1] = target: Retinal rod rhodopsin-sensitive cGMP 3',5'-cyclic phosphodiesterase subunit delta (Homo sapiens) (UniProt O43924); assay: Induction of PDE6D degradation in human CRBN-null MOLT4 cells at 8 to 200 nM incubated for 4 hrs by Immunoblotting analysis; type: cell-based; conditions: MOLT-4, dose 8-200 nM
Retinal rod rhodopsin-sensitive cGMP 3',5'-cyclic phosphodiesterase subunit delta (Homo sapiens), sequence (O43924 whole entry): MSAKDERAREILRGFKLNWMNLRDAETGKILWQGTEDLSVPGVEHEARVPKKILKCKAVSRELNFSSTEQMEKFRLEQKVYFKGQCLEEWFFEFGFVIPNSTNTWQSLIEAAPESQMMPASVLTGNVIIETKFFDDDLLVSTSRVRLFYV

[2] = target: DNA-binding protein Ikaros (Homo sapiens) (UniProt Q13422); assay: Induction of IKZF1 degradation in human CRBN-null MOLT4 cells at 8 to 200 nM incubated for 4 hrs by Immunoblotting analysis; type: cell-based; conditions: MOLT-4, dose 8-200 nM
DNA-binding protein Ikaros (Homo sapiens), sequence (Q13422 whole entry): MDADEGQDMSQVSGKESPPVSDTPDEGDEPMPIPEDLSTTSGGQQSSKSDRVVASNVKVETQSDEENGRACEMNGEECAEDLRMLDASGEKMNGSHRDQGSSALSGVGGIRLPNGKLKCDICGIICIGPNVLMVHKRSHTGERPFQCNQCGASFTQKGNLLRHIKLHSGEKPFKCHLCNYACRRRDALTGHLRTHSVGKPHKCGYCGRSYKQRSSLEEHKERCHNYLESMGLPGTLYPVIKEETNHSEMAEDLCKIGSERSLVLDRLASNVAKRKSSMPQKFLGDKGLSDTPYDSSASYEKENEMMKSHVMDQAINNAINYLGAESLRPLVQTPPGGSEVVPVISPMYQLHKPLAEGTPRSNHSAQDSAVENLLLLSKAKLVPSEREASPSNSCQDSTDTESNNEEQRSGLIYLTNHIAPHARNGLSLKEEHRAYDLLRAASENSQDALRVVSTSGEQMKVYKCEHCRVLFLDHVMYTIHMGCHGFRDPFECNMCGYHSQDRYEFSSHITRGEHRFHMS

[3] = target: T1, Protein cereblon/Retinal rod rhodopsin-sensitive cGMP 3',5'-cyclic phosphodiesterase subunit delta (Homo sapiens, UniProt O43924+Q96SW2); assay: Protac activity at CRBN/PDE6D in human MOLT-4 cells assessed as induction of PDE6D degradation at 1 microM measured after 4 hrs by Immunoblotting analysis; type: cell-based
Method in brief: (§2)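 MOLT4 cells treated for 4 h, either at a single 1 µM screening dose or across a concentration series. Lysates were made in RIPA with protease/phosphatase inhibitors, and 20 μg protein was resolved by SDS-PAGE and transferred to nitrocellulose. PDE6D, IKZF1, IKZF3 and CK1α were immunoblotted against β-actin and detected with IRDye secondaries.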
Target sequence in this assay (O43924 whole entry, looked up): as the sequence (O43924 whole entry) above
Target sequence in this assay (Q96SW2 whole entry, looked up): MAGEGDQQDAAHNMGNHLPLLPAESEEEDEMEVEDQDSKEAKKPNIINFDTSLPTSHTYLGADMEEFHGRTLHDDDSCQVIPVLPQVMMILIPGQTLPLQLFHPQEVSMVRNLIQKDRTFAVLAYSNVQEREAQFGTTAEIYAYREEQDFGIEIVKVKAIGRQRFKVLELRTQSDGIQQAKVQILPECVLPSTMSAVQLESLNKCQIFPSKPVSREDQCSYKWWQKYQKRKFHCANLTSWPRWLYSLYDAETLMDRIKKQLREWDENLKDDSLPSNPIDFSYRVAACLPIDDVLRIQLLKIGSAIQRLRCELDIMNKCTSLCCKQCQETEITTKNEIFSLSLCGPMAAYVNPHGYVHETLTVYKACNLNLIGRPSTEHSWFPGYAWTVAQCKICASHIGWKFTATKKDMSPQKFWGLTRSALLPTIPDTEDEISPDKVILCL

[4] = target: T2, Cereblon/Ikaros (Homo sapiens) (UniProt Q96SW2+Q13422); assay: Protac activity at CRBN/IKZF1 in human MOLT-4 cells assessed as induction of IKZF1 degradation at 1 microM measured after 4 hrs by Immunoblotting analysis; type: cell-based; method in brief: as §2
[5] = target: T2, Cereblon/Ikaros (Homo sapiens); assay: Protac activity at CRBN/IKZF1 in human MOLT-4 cells assessed as induction of IKZF1 degradation at 250 nM measured after 4 hrs by proteome mass spectrometry
[6] = target: T3, Protein cereblon/Zinc finger protein Aiolos (Homo sapiens) (UniProt Q96SW2+Q9UKT9); assay: Protac activity at CRBN/IKZF3 in human MOLT-4 cells assessed as induction of IKZF3 degradation at 1 microM measured after 4 hrs by Immunoblotting analysis; type: cell-based; method in brief: as §2
T3 sequence (Q96SW2 whole entry, looked up): as above
T3 sequence (Q9UKT9 whole entry, looked up): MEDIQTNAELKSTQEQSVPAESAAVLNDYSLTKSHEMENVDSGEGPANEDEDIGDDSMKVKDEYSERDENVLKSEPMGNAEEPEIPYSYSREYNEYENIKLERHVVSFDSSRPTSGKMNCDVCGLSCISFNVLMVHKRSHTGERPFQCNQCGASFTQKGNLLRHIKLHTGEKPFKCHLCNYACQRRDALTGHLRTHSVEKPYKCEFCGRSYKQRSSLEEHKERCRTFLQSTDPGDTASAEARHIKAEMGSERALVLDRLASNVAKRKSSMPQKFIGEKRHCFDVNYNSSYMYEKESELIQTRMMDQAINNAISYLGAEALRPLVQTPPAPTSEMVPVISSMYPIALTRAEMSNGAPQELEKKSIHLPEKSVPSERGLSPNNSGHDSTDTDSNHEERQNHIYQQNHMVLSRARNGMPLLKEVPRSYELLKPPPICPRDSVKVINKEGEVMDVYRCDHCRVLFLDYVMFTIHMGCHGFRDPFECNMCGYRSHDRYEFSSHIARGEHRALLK

[7] = target: T3, Protein cereblon/Zinc finger protein Aiolos (Homo sapiens); assay: Protac activity at CRBN/IKZF3 in human MOLT-4 cells assessed as induction of IKZF3 degradation at 250 nM measured after 4 hrs by proteome mass spectrometry
[8] = target: T4, Cereblon/Casein kinase I alpha (Homo sapiens) (UniProt P48729+Q96SW2); assay: Protac activity at CRBN/CK1alpha in human MOLT-4 cells assessed as induction of CK1alpha degradation at 1 microM measured after 4 hrs by Immunoblotting analysis; type: cell-based; method in brief: as §2
T4 sequence (P48729 2-337 limits assumed): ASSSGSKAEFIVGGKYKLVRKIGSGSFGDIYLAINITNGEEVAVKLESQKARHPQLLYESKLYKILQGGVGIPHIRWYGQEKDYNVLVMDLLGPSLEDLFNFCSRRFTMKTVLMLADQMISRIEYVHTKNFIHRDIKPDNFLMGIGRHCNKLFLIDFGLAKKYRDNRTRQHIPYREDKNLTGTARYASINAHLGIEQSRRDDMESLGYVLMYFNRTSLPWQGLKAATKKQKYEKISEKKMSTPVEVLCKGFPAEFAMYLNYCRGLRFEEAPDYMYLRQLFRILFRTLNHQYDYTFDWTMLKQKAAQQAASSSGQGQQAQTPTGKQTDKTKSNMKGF
T4 sequence (Q96SW2 whole entry partner): as the sequence (Q96SW2 whole entry, looked up) above

[9] = target: T3, Protein cereblon/Zinc finger protein Aiolos (Homo sapiens); assay: Protac activity at CRBN/IKZF3 in human Jurkat cells assessed as induction of IKZF3 degradation measured after 4 hrs by Immunoblotting analysis; type: cell-based
Method in brief: (§3)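 Jurkat or MM.1S cells given the indicated concentrations, up to 1 µM, for 4 h. RIPA lysates (30 min on ice) with 20 μg protein per lane were separated by SDS-PAGE and transferred to nitrocellulose. Blots were probed for PDE6D, IKZF1 (1:1000), IKZF3 (1:1000) and CK1α, with β-actin control and IRDye fluorescent secondary detection.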

[10] = target: T2, Cereblon/Ikaros (Homo sapiens); assay: Protac activity at CRBN/IKZF1 in human MOLT-4 cells assessed as induction of IKZF1 degradation measured after 4 hrs by Immunoblotting analysis; type: cell-based; method in brief: as §2
[11] = target: T1, Protein cereblon/Retinal rod rhodopsin-sensitive cGMP 3',5'-cyclic phosphodiesterase subunit delta; assay: Protac activity at CRBN/PDE6D in human Jurkat cells assessed as induction of PDE6D degradation measured after 4 hrs by Immunoblotting analysis; type: cell-based; method in brief: as §3
[12] = target: T3, Protein cereblon/Zinc finger protein Aiolos (Homo sapiens); assay: Protac activity at CRBN/IKZF3 in human MOLT-4 cells assessed as induction of IKZF3 degradation measured after 4 hrs by Immunoblotting analysis; type: cell-based; method in brief: as §2
[13] = target: T1, Protein cereblon/Retinal rod rhodopsin-sensitive cGMP 3',5'-cyclic phosphodiesterase subunit delta; assay: Protac activity at CRBN/PDE6D in human MM1.S cells assessed as induction of PDE6D degradation measured after 4 hrs by Immunoblotting analysis; type: cell-based; method in brief: as §3
[14] = target: T4, Cereblon/Casein kinase I alpha (Homo sapiens); assay: Protac activity at CRBN/CK1alpha in human MM1.S cells assessed as induction of CK1alpha degradation at 40 nM measured after 4 hrs by Immunoblotting analysis; type: cell-based; method in brief: as §3
[15] = target: T1, Protein cereblon/Retinal rod rhodopsin-sensitive cGMP 3',5'-cyclic phosphodiesterase subunit delta; assay: Protac activity at CRBN/PDE6D in human MOLT-4 cells assessed as induction of PDE6D degradation measured after 4 hrs by Immunoblotting analysis; type: cell-based; method in brief: as §2
[16] = target: T3, Protein cereblon/Zinc finger protein Aiolos (Homo sapiens); assay: Protac activity at CRBN/IKZF3 in human MM1.S cells assessed as induction of IKZF3 degradation measured after 4 hrs by Immunoblotting analysis; type: cell-based; method in brief: as §3
[17] = target: T2, Cereblon/Ikaros (Homo sapiens); assay: Protac activity at CRBN/IKZF1 in human MM1.S cells assessed as induction of IKZF1 degradation measured after 4 hrs by Immunoblotting analysis; type: cell-based; method in brief: as §3
[18] = target: T2, Cereblon/Ikaros (Homo sapiens); assay: Protac activity at CRBN/IKZF1 in human Jurkat cells assessed as induction of IKZF1 degradation measured after 4 hrs by Immunoblotting analysis; type: cell-based; method in brief: as §3

Compound	Activity (PaTu 8988t)	Activity (AGS)	Activity (MIA PaCa-2)	Activity (NCI-H358)	Activity [3]	Activity [4]	Activity [6]	Activity [8]	further results
CNc1nccc(CN([C@H]2CC[C@H](N)CC2)S(=O)(=O)c2ccc(S(=O)(=O)N(Cc3ccc(Cl)cc3)C3CCCC3)cc2)n1									IC50 (PaTu 8988t): 1200 nM; IC50 (AGS): 1200 nM; IC50 (MIA PaCa-2): 507 nM; IC50 (NCI-H358): 954 nM
COc1cscc1-c1cn(C2CCC(=O)NC2=O)nn1 (stereo unspecified)	inactive	inactive	inactive	inactive					Activity [1]: inactive; Activity [2]: inactive
COc1c(-c2cn(C3CCC(=O)NC3=O)nn2)csc1C(=O)N1CCCC1 (stereo unspecified)					inactive	inactive	inactive	70%	Activity [5]: inactive; Activity [7]: inactive
CSc1cscc1-c1cn(C2CCC(=O)NC2=O)nn1 (stereo unspecified)	inactive	inactive	inactive	inactive	Active	inactive	inactive	inactive	Activity [9]: inactive; Activity [10]: inactive; Activity [11]: Active; Activity [12]: inactive; Activity [13]: Active; Activity [14]: 50%; Activity [15]: Active; Activity [16]: inactive; Activity [17]: inactive; Activity [18]: inactive
COc1c(-c2cn(C3CCC(=O)NC3=O)nn2)csc1C(=O)NC1CCCC1 (stereo unspecified)					inactive	inactive	inactive	70%	
O=C1CCC(n2cc(-c3ccsc3)nn2)C(=O)N1 (stereo unspecified)	inactive	inactive	inactive	inactive	Active			Active	DC50 [11]: < 200 nM; DC50 [13]: < 200 nM; DC50 [15]: < 200 nM
C=C(F)C(=O)N1CCN(c2nc(OC[C@@H]3CCCN3C)nc3c2CCN(c2cccc4cccc(Cl)c24)C3)C[C@@H]1CC#N [ADAGRASIB]									IC50 (PaTu 8988t): 3000 nM; IC50 (AGS): 1400 nM; IC50 (MIA PaCa-2): 4 nM; IC50 (NCI-H358): 6 nM
